In ChEMBL document CHEMBL4321859, “Unforeseen Possibilities To Investigate the Regulation of Polyamine Metabolism Revealed by Novel C-Methylated Spermine Derivatives” (J Med Chem, 2019):
Calls of active or inactive are those of the source. The calls are words filed in the database; no cut-off is given here.

Columns and labels:
CC(CN)CNCCCCNCC(C)CN = experiment: (§1) Substrate activity at recombinant mouse SSAT assessed as Km at 2000 to 6000 uM; type: ADME
CC(CCN)NCCCCNC(C)CCN = experiment: as §1; type: ADME
[1] = target: T1, Ornithine decarboxylase (Homo sapiens) (UniProt P11926); experiment: Inhibition of ODC in human DU145 cells at 100 uM after 6 hrs; type: cell-based
T1 sequence (whole entry): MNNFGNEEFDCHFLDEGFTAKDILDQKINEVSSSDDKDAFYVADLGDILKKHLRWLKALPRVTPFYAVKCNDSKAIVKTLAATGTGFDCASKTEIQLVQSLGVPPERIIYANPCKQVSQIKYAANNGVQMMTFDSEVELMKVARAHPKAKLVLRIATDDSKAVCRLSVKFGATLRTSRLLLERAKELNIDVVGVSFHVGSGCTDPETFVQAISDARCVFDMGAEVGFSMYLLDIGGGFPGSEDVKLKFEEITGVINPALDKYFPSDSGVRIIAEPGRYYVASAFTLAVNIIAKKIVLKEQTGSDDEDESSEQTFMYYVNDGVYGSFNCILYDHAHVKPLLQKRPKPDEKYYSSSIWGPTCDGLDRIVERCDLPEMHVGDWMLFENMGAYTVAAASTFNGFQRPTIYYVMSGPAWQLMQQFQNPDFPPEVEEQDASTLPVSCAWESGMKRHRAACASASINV

[2] = target: T1, Ornithine decarboxylase (Homo sapiens); experiment: Inhibition of ODC in human DU145 cells at 100 uM after 3 days; type: cell-based
[3] = target: Ornithine decarboxylase antizyme 1 (Homo sapiens) (UniProt P54368); experiment: Induction of OAZ1 in human DU145 cells assessed as reduction in intracellular ODC activity at 10 uM after 6 hrs relative to control; parameters: scale not given: the % may be the effect or the level left
Ornithine decarboxylase antizyme 1 (Homo sapiens), sequence (P54368 whole entry): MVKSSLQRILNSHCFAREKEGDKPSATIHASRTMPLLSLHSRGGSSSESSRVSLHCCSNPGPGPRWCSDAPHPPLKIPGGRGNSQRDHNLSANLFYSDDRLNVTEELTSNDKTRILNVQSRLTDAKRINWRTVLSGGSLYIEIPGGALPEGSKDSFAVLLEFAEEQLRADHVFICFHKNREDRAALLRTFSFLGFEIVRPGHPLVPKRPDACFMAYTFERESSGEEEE

[4] = target: T2, Amine oxidase [copper-containing] 3 (Bos taurus) (UniProt Q9TTK6); experiment: Inhibition of bovine plasma SSAO at 50 uM using spermine as substrate relative to control
T2 sequence (whole entry): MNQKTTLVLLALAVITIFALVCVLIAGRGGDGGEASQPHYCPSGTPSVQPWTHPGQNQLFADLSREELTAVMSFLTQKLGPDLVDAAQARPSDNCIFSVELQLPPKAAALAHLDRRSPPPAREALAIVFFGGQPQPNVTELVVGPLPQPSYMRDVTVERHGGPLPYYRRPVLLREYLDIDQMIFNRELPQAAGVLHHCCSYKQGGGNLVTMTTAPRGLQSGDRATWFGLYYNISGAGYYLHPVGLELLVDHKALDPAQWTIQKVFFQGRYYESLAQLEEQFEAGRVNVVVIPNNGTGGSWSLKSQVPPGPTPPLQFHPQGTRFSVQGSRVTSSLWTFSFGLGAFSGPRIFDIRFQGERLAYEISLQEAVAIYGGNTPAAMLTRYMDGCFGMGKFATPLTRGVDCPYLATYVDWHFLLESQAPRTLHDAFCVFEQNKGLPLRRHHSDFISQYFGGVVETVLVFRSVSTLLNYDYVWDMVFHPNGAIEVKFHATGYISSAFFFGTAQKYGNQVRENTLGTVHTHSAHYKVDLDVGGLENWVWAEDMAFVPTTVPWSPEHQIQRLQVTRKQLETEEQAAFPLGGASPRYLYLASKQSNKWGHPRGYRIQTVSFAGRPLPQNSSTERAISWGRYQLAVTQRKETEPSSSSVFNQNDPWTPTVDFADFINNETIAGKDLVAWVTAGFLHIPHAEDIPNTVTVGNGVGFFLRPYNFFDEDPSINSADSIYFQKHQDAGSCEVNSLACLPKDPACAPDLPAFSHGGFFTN
In short: (§2)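 Competition with natural substrate at fixed 50 μM: spermine for purified bovine plasma SSAO and human recombinant SMOX, N1-acetylspermidine for human recombinant APAO. Analogue tested at 50 μM, with activity expressed relative to reaction without analogue.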

[5] = target: T3, S-adenosylmethionine decarboxylase proenzyme (Homo sapiens) (UniProt P17707); experiment: Inhibition of AdoMetDC in human DU145 cells at 100 uM after 6 hrs; type: cell-based
T3 sequence (whole entry): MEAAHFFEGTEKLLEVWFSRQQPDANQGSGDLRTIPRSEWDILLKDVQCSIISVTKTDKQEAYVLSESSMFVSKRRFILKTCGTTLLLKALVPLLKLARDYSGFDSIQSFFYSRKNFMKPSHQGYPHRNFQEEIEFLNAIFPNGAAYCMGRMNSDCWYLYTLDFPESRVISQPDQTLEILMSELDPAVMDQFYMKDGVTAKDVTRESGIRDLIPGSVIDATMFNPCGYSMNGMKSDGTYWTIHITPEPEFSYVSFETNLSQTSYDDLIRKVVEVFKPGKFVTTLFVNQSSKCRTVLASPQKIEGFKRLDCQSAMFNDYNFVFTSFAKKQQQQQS

[6] = target: Diamine acetyltransferase 1 (Homo sapiens) (UniProt P21673); experiment: Induction of changes in SSAT activity in human DU145 cells at 100 uM after 3 days; type: cell-based
Diamine acetyltransferase 1 (Homo sapiens), sequence (P21673 whole entry): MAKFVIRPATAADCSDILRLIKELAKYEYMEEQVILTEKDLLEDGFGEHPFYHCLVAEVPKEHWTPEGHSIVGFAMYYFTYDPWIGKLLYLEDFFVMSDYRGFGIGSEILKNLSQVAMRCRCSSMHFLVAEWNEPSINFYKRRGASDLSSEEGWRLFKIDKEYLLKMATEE

[7] = target: T3, S-adenosylmethionine decarboxylase proenzyme (Homo sapiens); experiment: Inhibition of AdoMetDC in human DU145 cells at 100 uM after 3 days; type: cell-based
DU-145 = experiment: Reversal of alpha-difluoromethylornithine-induced growth arrest in human DU145 cells at 100 uM after 3 days; type: functional, cell-based
In short: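 DU145 cells cultured 3 days with 100 μM analogue, with or without 5 mM DFMO, all supplemented with 1 mM aminoguanidine. Growth assessed by electronic cell counting. Means ± SD, n = 3.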

[8] = target: Spermine oxidase (Homo sapiens) (UniProt Q9NWM0); experiment: Inhibition of recombinant human SMOX at 500 uM using spermine as substrate relative to control
Spermine oxidase (Homo sapiens), sequence (Q9NWM0 whole entry): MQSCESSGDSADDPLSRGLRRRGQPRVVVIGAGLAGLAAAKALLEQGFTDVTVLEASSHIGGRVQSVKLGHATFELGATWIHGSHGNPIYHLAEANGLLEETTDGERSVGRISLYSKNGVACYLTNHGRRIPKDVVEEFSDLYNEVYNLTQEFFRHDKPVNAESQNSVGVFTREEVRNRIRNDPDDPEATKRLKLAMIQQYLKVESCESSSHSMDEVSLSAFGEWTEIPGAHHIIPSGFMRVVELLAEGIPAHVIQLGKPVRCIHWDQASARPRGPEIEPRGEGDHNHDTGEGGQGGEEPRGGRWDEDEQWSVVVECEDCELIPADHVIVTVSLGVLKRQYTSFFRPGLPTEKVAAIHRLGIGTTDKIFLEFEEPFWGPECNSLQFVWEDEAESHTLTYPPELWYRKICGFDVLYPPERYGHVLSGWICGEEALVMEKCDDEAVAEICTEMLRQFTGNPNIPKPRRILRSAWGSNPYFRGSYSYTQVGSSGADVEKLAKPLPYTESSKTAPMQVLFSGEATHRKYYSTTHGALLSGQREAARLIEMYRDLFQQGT
In short: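 Human recombinant SMOX reaction with spermine fixed at 50 μM as substrate, analogue added at 500 μM. Activity expressed relative to reaction without analogue.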

[9] = target: Diamine acetyltransferase 1 (Homo sapiens) (UniProt P21673); experiment: Induction of changes in SSAT activity in human DU145 cells at 100 uM after 6 hrs; type: cell-based
[10] = target: Diamine acetyltransferase 1 (Mus musculus) (UniProt P48026); experiment: Inhibition of recombinant mouse SSAT using spm as substrate at 500 uM relative to control
Diamine acetyltransferase 1 (Mus musculus) (UniProt P48026), sequence (P48026 whole entry): as the sequence (P21673 whole entry) above, with V5K, A12S, E32D, L42Q, R119K, T169A counted along it
In short: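 Mouse recombinant SSAT acetylation with spermine fixed at 50 μM as substrate, analogue present at 500 μM. Activity expressed relative to reaction without analogue.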

[11] = target: Ornithine decarboxylase antizyme 1 (Homo sapiens) (UniProt P54368); experiment: Induction of OAZ1 in human DU145 cells assessed as reduction in intracellular ODC activity at 100 uM after 6 hrs relative to control; parameters: scale not given: the % may be the effect or the level left
[12] = target: Spermine oxidase (Homo sapiens) (UniProt Q9NWM0); experiment: Inhibition of recombinant human SMOX at 50 uM using spermine as substrate relative to control; in short: as §2

Diamine acetyltransferase 1 (Mus musculus), sequence (chain, as listed by the source): as the sequence (P21673 whole entry) above, with V5K, A12S, E32D, L42Q, R119K, T169A counted along it

Diamine acetyltransferase 1 (Mus musculus)
Km (CC(CN)CNCCCCNCC(C)CN): 52 µM | Vmax (CC(CN)CNCCCCNCC(C)CN): 0.895 µmol/min/mg | Km (CC(CCN)NCCCCNC(C)CCN): 60 µM | Vmax (CC(CCN)NCCCCNC(C)CCN): 0.136 µmol/min/mg

NCCCNCCCCNCCCN
inhibition [1]: Active | inhibition [2]: Active | Activity [3]: 80%

CC(CN)CNCCCCNCC(C)CN (centres undefined)
inhibition [4]: 80% | inhibition [5]: Active | Activity [6]: Active | inhibition [7]: Active | Activity (DU-145): Active | inhibition [1]: Active | inhibition [8]: 70% | inhibition [2]: Active | Activity [9]: inactive | Activity [3]: 80%

CC(CCN)NCCCCNC(C)CCN (centres undefined)
inhibition [10]: 75% | Activity [11]: 55% | inhibition [4]: inactive | inhibition [12]: 70% | inhibition [5]: Active | Activity [6]: inactive | inhibition [7]: Active | Activity (DU-145): Active | inhibition [1]: inactive | inhibition [2]: inactive | Activity [9]: inactive | Activity [3]: 5%

CC(N)CCNCCCCNCCC(C)N (centres undefined)
inhibition [10]: 80% | inhibition [4]: inactive | inhibition [5]: Active | Activity [6]: Active | inhibition [7]: Active | Activity (DU-145): Active | inhibition [1]: Active | inhibition [2]: Active | Activity [9]: inactive | Activity [3]: 80%
